Hits are enriched below; roughly 1.9% of the tested compounds scored in any of these assays.
VIM-2 inh: blocks Pseudomonas aeruginosa VIM-2 metallo-beta-lactamase; purified VIM-2, nitrocefin hydrolysis, epi-absorbance fluorescence; inhibition, % at 5.6 µM; actives 0.89% (n = 290,000); AID 1527;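 active = inhibition above the mean of all tested compounds plus 3 SD, cutoff set per screening run, cut at about 7.5% in these data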;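 note: red hydrolysis product quenches plate fluorescence so inhibitors raise well fluorescence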
IMP-1 inh: inhibitors of Pseudomonas aeruginosa IMP-1 metallo-beta-lactamase; purified IMP-1, nitrocefin hydrolysis, epi-absorbance fluorescence; inhibition, % at 5.6 µM; actives 0.45% (n = 290,000); AID 1556;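 active = inhibition above the mean plus 3 SD of all compounds in the same screening run, cut at about 4.5% in these data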
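Material – recombinant IMP-1 enzyme, purified · Amount – IMP-1 0.2 nM before substrate addition · Medium – HEPES buffer pH 7.1 with ZnSO4 and Brij 35 · Timing – 25 °C, 15 min preincubation, 25 min reaction · Measured by – plate fluorescence quenching by hydrolysis product, ex 480/em 530 nm · Read-out – percent enzyme inhibition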
HCV NS3 hel inh: HCV NS3 helicase inhibition | inhibition, % at 10.9 µM | AID 1800 | actives 0.56% (n = 290,000) | NS3 helicase DNA unwinding, Cy5 molecular beacon fluorescence;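 active = inhibition above the mean of all tested compounds plus 3 SD, set per campaign, cut at about 35% in these data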
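System: Hepatitis C virus NS3 helicase domain fragment enzyme | Reagent: Annealed dual-labelled DNA beacon duplex, ATP-started | Compound dosing: 10.9 µM single point, 0.8% DMSO | Incubation: 1 h reaction at 25 °C, ATP-initiated | Technique: Cy5 fluorescence | Evaluation: Percent inhibition from t60/t0 fluorescence ratio | Benchmarks: Low DMSO, high thioflavine S at 110 µM | Replication: Singlicate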
DNA FID counter-1: counter-screen for HCV NS3 helicase inhibitors: DNA intercalator displacement. inhibition, % at 7.9 µM. actives 0.17% (n = 290,000). DNA fluorescent intercalator displacement, fluorescence;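 note: higher means more ethidium bromide displaced from hairpin DNA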
NS3 hel confirm: confirmation of Hepatitis C virus NS3 helicase inhibitors | shares compounds with HCV NS3 hel inh | NS3 helicase DNA unwinding, Cy5 molecular beacon fluorescence | inhibition, % at 10.9 µM | actives 31% (n = 1,600) | AID 1943;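 active = inhibition above the mean of all tested compounds plus 3 SD, cutoff set per campaign, cut at about 36% in these data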
DNA FID counter-2: intercalator displacement, NS3 helicase counter-screen | shares compounds with HCV NS3 hel inh | DNA fluorescent intercalator displacement, fluorescence | inhibition, % at 7.9 µM | actives 4% (n = 1,600) | AID 1945;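 note: higher means more displacement of ethidium bromide from the DNA hairpin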
FID counter DR: counter-screen for HCV NS3 helicase inhibitors: DNA intercalator displacement dose response; shares compounds with HCV NS3 hel inh; fluorescent intercalator displacement from DNA, fluorescence; IC50, µM; 120 tested, under 10 active; call rule not given here
Of the large screens only hits and unclear results are named; the others gave an inactive call (follow-up assays come after a bar, where shown). Cut-off read from the data, not from the text of the source, unless noted: active = inhibition above about 37%; inactive = the rest.

Cc1cc(OCc2nnc(SC(C)C(=O)O)n2-c2ccccc2)ccc1Cl (configuration not stated)	HCV NS3 hel inh 53.2 | NS3 hel confirm 39.7 | DNA FID counter-2 inactive
Cc1ccc(S(=O)(=O)NN2C(=O)/C(=C/c3ccc(C(=O)O)cc3)SC2=S)cc1	HCV NS3 hel inh 37.2 | NS3 hel confirm inactive | DNA FID counter-2 inactive
CCNCC(=O)N1c2ccccc2CCc2ccc(NC(=O)OC(C)C)cc21	none
COc1ccc(C(=O)NCC(=O)OCc2ccc(F)cc2)cc1	none
Cc1ccc(CNC(=O)CCS(=O)(=O)Cc2ccc(C)cc2)cc1	none
CCCCn1c(/C=C/c2ccco2)nc2ccccc21	HCV NS3 hel inh 44.4 | NS3 hel confirm inactive | DNA FID counter-2 inactive
CCOP(=O)(c1ccc(N(C)C)cc1)C(O)c1ccccc1F (configuration not stated)	none
Cc1ccc(C(=O)Nc2ccc3c(c2)OCO3)cc1	HCV NS3 hel inh 37.8 | NS3 hel confirm inactive | DNA FID counter-2 inactive
CCN(CC)C(=O)c1cc(C(C)(C)C)c(O)c(C(C)(C)C)c1	none
COc1ccc(C2C(C#N)=C(N)Oc3cc4c(cc32)OCO4)cc1 (configuration not stated)	HCV NS3 hel inh 39.8 | NS3 hel confirm inactive | DNA FID counter-2 inactive
CCOc1ccc(N2CSC3=C(C#N)C(c4ccco4)CC(=O)N3C2)cc1 (configuration not stated)	none
Cc1ccc(NC(=O)c2cc(-c3ccco3)nc3ccccc23)cc1S(=O)(=O)N1CCOCC1	none
CCOC(=O)COc1c(OC)cc(Cl)cc1C1Nc2ccccc2C(=O)N1c1ccccc1 (configuration not stated)	none
CCC(C)(C(=O)NC1CCCCC1)N(Cc1ccco1)C(=O)c1ccc2c(c1)OCO2 (configuration not stated)	HCV NS3 hel inh 36 | NS3 hel confirm inactive | DNA FID counter-2 inactive
Cc1ccc(C(=O)Nc2ccc3c(c2)OCCO3)cc1	none
COc1ccc(C(=O)NC2CCc3ccccc32)cc1OC1CCN(C(C)=O)CC1 (configuration not stated)	none
Cc1ccc(NC(=O)CN2C(=O)N/C(=C/c3ccco3)C2=O)cc1	HCV NS3 hel inh 39 | NS3 hel confirm inactive | DNA FID counter-2 inactive
COc1cc(SSc2cc(OC)cc([N+](=O)[O-])c2N)c(N)c([N+](=O)[O-])c1	none | NS3 hel confirm inactive | DNA FID counter-2 inactive
Cn1nc(C(F)(F)F)c(-c2cccc(C(F)(F)F)c2)c1NC(=O)c1nccnc1C(=O)O	HCV NS3 hel inh 51 | NS3 hel confirm inactive | DNA FID counter-2 inactive
COc1ccc(OC)c(/C=N/NC2=NS(=O)(=O)c3ccccc32)c1	none
CCN(CC)C(=O)Cn1cc(C(=O)C(=O)N2CCN(Cc3ccc4c(c3)OCO4)CC2)c2ccccc21	none
COc1cccc(OCCOc2ccc(/C=C3\C(=N)N4N=C(S(C)(=O)=O)SC4=NC3=O)cc2OC)c1	HCV NS3 hel inh 48 | NS3 hel confirm 53 | DNA FID counter-2 inactive
COc1ccc(C2=NN(c3nc4ccccc4s3)C(=O)/C2=C\N(C)C)cc1	HCV NS3 hel inh 47 | NS3 hel confirm inactive | DNA FID counter-2 inactive
O=C(O)c1ccc2c(c1)C(=O)/C(=C\c1ccco1)C2=O	HCV NS3 hel inh 62.5 | NS3 hel confirm inactive | DNA FID counter-2 inactive
COc1ccc(-c2nc(CN3CCC(C(=O)N4CCOCC4)CC3)c(C)o2)cc1C	none
CCN(CC)c1cc(C)c(C#N)c2nc3ccccc3n12	none
O=C1C(=O)N(Cc2cccnc2)C(c2cccc(Br)c2)/C1=C(/O)c1ccc2c(c1)OCO2 (configuration not stated)	none
CCc1nnc(NC(=O)c2cc(-c3ccco3)nc3ccccc23)s1	HCV NS3 hel inh 37.6 | NS3 hel confirm inactive | DNA FID counter-2 inactive
CN(Cc1nc(-c2ccc(Cl)cc2)no1)C(=O)CCN1C(=O)[C@H]2CC=CC[C@H]2C1=O	none
CCOc1ccc(N=C2NN=C(c3cc(C)n(CC4CCCO4)c3C)CS2)cc1 (configuration not stated)	HCV NS3 hel inh 40.7 | NS3 hel confirm inactive | DNA FID counter-2 inactive
COc1ccc(Sc2ccc(/C=C3\C(=O)NN(c4ccccc4)C3=O)o2)cc1	HCV NS3 hel inh 47.4 | NS3 hel confirm 60.0 | DNA FID counter-2 inactive
C/C(=N/NC(=O)c1ccc(-c2ccccc2)cc1)c1cccc(O)c1	none
O=C1NN(c2ccc(Cl)cc2)C(=O)/C1=C\c1ccc(-c2cccc(C(=O)O)c2)o1	HCV NS3 hel inh 46.4 | NS3 hel confirm 65.8 | DNA FID counter-2 inactive
Cc1ccc(C2CC(=O)N3CN(c4ccc(Br)cc4)CSC3=C2C#N)o1 (configuration not stated)	HCV NS3 hel inh 37 | NS3 hel confirm 72 | DNA FID counter-2 inactive | FID counter DR inactive
Cc1ccc(-c2nc3c(Cl)cc(Cl)cc3c(=O)n2O)cc1	HCV NS3 hel inh 36.0 | NS3 hel confirm 61.9 | DNA FID counter-2 inactive
CN=C(C)/C(C(=O)OC)=C(/O)c1ccc(Cl)cc1Cl	none
Cc1cc(NS(=O)(=O)c2ccc(NC(=O)CCc3ccccc3)cc2)no1	HCV NS3 hel inh 41 | NS3 hel confirm inactive | DNA FID counter-2 inactive
COc1cc(/C=C/C(=O)OCC(=O)N2CCN(C(=O)c3ccco3)CC2)ccc1O	none
Cc1ccc(CN=C(N)Nc2nc(C)cc(C)n2)cc1	none
Nc1c(C(=O)Nc2ccc(Br)cc2)sc2nc(-c3ccco3)ccc12	HCV NS3 hel inh 68.6 | NS3 hel confirm inactive | DNA FID counter-2 inactive
COc1ccc(C(C(=O)NCC2CCCO2)N(C(=O)c2snc(C(N)=O)c2N)c2ccccc2C)cc1OC (configuration not stated)	none
CC(C)C(C)(C#N)NC(=O)CSc1nc2scc(-c3ccco3)c2c(=O)n1-c1ccccc1 (configuration not stated)	HCV NS3 hel inh 36 | NS3 hel confirm 105 | DNA FID counter-2 inactive | FID counter DR inactive
COc1cc(CC(CC(=O)O)CC(C)OCc2ccccc2)cc(OC)c1 (configuration not stated)	HCV NS3 hel inh 38.6 | NS3 hel confirm inactive | DNA FID counter-2 inactive
NC(=O)C1CCN(C(=O)CCc2nc3ccccc3c(=O)[nH]2)CC1	none
CCOC(=O)c1nn(-c2ccccc2C)c2nc(-c3ccc(Cl)cc3)c(C#N)c(=O)n12	none
CCOC(=O)N1CCN(Cc2nc3c(c(=O)n(C)c(=O)n3C)n2Cc2ccccc2C)CC1	HCV NS3 hel inh 60.8 | NS3 hel confirm inactive | DNA FID counter-2 inactive
CC(=O)c1cn(CC(=O)NCc2ccco2)c2ccccc12	none
COc1ccc(/C=C2\SC(=O)N(CC(=O)NCCCn3ccnc3)C2=O)cc1	none
Cc1nc(-c2ccccc2)nc2[nH]ccc(=O)c12	none
CCOc1ccc(/C=c2\sc3nc(-c4ccco4)nn3c2=O)cc1OCC	HCV NS3 hel inh 37.8 | NS3 hel confirm 47.0 | DNA FID counter-2 inactive | FID counter DR inactive
